From PubChem
MrgX1 antag – antagonists of human MrgX1 receptor, primary screen, HEK293 cells, Fluo-4 calcium flux | Mas-related G-protein coupled receptor member X1 (Homo sapiens), Q96LB2 | BAM8-22 antagonism; hits give low values | B-score at 10 µM | actives 1.3% (n = 310,000) | AID 588676, 2011;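 active means calcium-response B-score plate-corrected more than 3 library SD below zero, starting fluorescence within 5 deviations, no agonist response on first addition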;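 further: peak minus trough fluorescence over baseline after final BAM8-22 challenge near maximal dose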
Target sequence (Q96LB2 whole entry, looked up): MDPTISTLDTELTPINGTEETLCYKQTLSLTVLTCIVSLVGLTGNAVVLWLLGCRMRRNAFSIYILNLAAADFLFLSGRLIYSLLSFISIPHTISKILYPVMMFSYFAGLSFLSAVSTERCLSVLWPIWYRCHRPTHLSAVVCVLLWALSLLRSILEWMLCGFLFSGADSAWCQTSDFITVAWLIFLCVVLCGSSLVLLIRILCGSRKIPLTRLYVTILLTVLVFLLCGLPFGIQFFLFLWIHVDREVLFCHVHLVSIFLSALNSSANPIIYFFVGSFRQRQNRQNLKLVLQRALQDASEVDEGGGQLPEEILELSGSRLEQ
RGS4 block – RGS4 inhibitors, primary screen, cell-based, HEK293 M3R inducible RGS4, calcium flux. Regulator of G-protein signaling 4 (Homo sapiens), P49798. Fluo-4 calcium flux; hits give high values; triggered by carbachol at its EC20. B-score at 10 µM. actives 0.45% (n = 310,000). AID 463165, 2010;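 active means B-score, a plate-corrected calcium signal, over three deviations above library mean, with baseline fluorescence within five deviations of library mean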;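 further: RGS4 expression induced by doxycycline in cells with stable M3 receptor; B-score is computed from the integrated fluorescence ratio over baseline after carbachol; higher B-score means a larger calcium signal and so more RGS4 inhibition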
Target sequence (P49798 whole entry, looked up): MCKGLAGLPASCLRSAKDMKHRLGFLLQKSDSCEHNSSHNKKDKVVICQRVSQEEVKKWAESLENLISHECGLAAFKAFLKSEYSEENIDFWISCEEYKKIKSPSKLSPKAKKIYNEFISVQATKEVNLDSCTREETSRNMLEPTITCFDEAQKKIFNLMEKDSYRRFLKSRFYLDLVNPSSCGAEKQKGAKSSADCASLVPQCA
MrgX1 allo act – positive allosteric modulators of MrgX1, primary screen, HEK293 cells, Fluo-4 calcium flux | Mas-related G-protein coupled receptor member X1 (Homo sapiens), Q96LB2 | actives 0.63% (n = 310,000) | AID 588675, 2011 | B-score at 10 µM | FDSS; hits give high values;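 active means plate-corrected calcium response at least 3 library SD above typical, normal starting fluorescence, not activating the receptor alone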;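 further: compound read alongside a low EC10 to EC30 dose of BAM8-22 agonist; peak minus trough fluorescence over baseline measured at the second addition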
RGS4 act – RGS4 potentiators or activators, primary screen, cell-based, HEK293 M3R inducible RGS4, calcium flux. carbachol calcium flux Fluo4; hits give low values. B-score at 10 µM. actives 0.92% (n = 310,000). AID 463111, 2010;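 active means B-score of the integrated calcium signal more than 4 SD below the library mean, with starting fluorescence not abnormally high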;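 further: negative B-score means reduced calcium response which marks RGS4 activation or potentiation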
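Test system: HEK293 cells with stable M3R and inducible RGS4; also added: carbachol at ECmax as muscarinic agonist stimulus; schedule: dye loading 30 min 37 °C, buffer rest 30 min RT; technique: kinetic calcium fluorescence imaging with Fluo4-AM dye, 2 µM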
MrgX1 ag – agonists of human MrgX1 receptor, primary screen, HEK293 cells, Fluo-4 calcium flux; B-score at 10 µM; actives 0.44% (n = 310,000); Mas-related G-protein coupled receptor member X1 (Homo sapiens), Q96LB2; Fluo-4 calcium fluorescence, agonist mode; hits give high values;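 active means calcium response B-score plate-corrected fluorescence ratio at least 3 library SD, with starting fluorescence B-score inside 5 SD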
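Assay system: MrgX1-expressing HEK293 cells / Amount: fifteen thousand cells per well / Doses: test compound in the initial addition of three / Timing: cells plated overnight, dye loaded 0.5 h 37 °C, 0.5 h room temperature / Technique: kinetic calcium dye fluorescence, Fluo-4 NW / Control set: positive and negative controls per plate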
The depositor's hits bear a star. Compounds with a hit are over-represented: about 3.5% of the library has one in this group of screens.

What do the screens show for `Cc1ccc(C(O)(CCN2CCCCC2)c2ccccc2)cc1` (stereo not given)?
MrgX1 antag: inactive; RGS4 block: inactive; MrgX1 allo act: inactive; RGS4 act: -7.6*; MrgX1 ag: inactive

Results for CC(=O)NCCn1c(SCC(=O)NCCC2=CCCCC2)nc2ccccc2c1=O ?
MrgX1 antag: inactive; RGS4 block: inactive; MrgX1 allo act: inactive; RGS4 act: inactive; MrgX1 ag: inactive

Results for CNC(=O)n1cc(C)c(-c2cccs2)n1 ?
MrgX1 antag: inactive; RGS4 block: inactive; MrgX1 allo act: inactive; RGS4 act: inactive; MrgX1 ag: inactive

How did COc1ccc2oc(=N)c(C(=O)Nc3cccc(C)c3C)cc2c1 do in these assays?
MrgX1 antag: inactive; RGS4 block: inactive; MrgX1 allo act: inactive; RGS4 act: inactive; MrgX1 ag: inactive

What do the screens show for `CCOC(=O)C1=C(Cc2ccc(C)cc2)C(=O)c2ccccc2C1=O`?
MrgX1 antag: inactive; RGS4 block: inactive; MrgX1 allo act: inactive; RGS4 act: inactive; MrgX1 ag: 86*

How did COc1ccc(-c2ccnc3c(C(=O)O)cnn23)cc1 do in these assays?
MrgX1 antag: inactive; RGS4 block: inactive; MrgX1 allo act: inactive; RGS4 act: inactive; MrgX1 ag: inactive

How did CC(=O)Nc1ccc(C2=NN(C)C(=NCc3ccccc3)SC2)cc1 do in these assays?
MrgX1 antag: inactive; RGS4 block: inactive; MrgX1 allo act: 7.7*; RGS4 act: inactive; MrgX1 ag: inactive

What do the screens show for `CC1Cc2ccccc2N1C(=O)CSc1nc2c(c(=O)n(C)c(=O)n2C)n1Cc1ccccc1` (stereo not given)?
MrgX1 antag: inactive; RGS4 block: inactive; MrgX1 allo act: inactive; RGS4 act: -7.2*; MrgX1 ag: inactive

How did O=C(O)C/C(=C\c1ccc2c(c1)OCO2)c1nc2ccccc2s1 do in these assays?
MrgX1 antag: inactive; RGS4 block: inactive; MrgX1 allo act: inactive; RGS4 act: inactive; MrgX1 ag: inactive

What do the screens show for `CCC(=O)N1CC2(CC(c3cccc(NC(=O)COc4ccc(Cl)cc4)c3)=NO2)C[C@@H]1C(N)=O` (stereo not given in full)?
RGS4 block: inactive; RGS4 act: inactive

What do the screens show for `O=C(CCCn1nnnc1CN1CCOCC1)N1CCC(c2ccccc2Cl)C1` (stereo not given)?
MrgX1 antag: inactive; RGS4 block: inactive; MrgX1 allo act: inactive; RGS4 act: inactive; MrgX1 ag: inactive

What do the screens show for `Nn1c(SCc2ccccc2)nnc1-c1ccco1`?
MrgX1 antag: -5.7*; RGS4 block: inactive; MrgX1 allo act: inactive; RGS4 act: inactive; MrgX1 ag: inactive

How did C(=N\N(Cc1ccccc1)c1ccccc1)/c1cccnc1 do in these assays?
MrgX1 antag: inactive; RGS4 block: inactive; MrgX1 allo act: inactive; RGS4 act: -7.9*; MrgX1 ag: inactive

How did CCCCOc1ccc(C2=CSC3=NCCN23)cc1[N+](=O)[O-] do in these assays?
MrgX1 antag: inactive; RGS4 block: inactive; MrgX1 allo act: inactive; RGS4 act: -7.4*; MrgX1 ag: inactive

Results for COC(=O)CN1C(=S)N(c2ccc(OC)cc2)C(=O)/C1=C/c1ccc(N2CCOCC2)cc1 ?
MrgX1 antag: -6.1*; RGS4 block: inactive; MrgX1 allo act: inactive; RGS4 act: inactive; MrgX1 ag: inactive

What do the screens show for `Cc1ccc(NC(=O)CSc2ncc3ccccn23)cc1C`?
MrgX1 antag: inactive; RGS4 block: inactive; MrgX1 allo act: inactive; RGS4 act: -7.5*; MrgX1 ag: inactive

How did COc1ccc(-c2csc3ncnc(N4CCN(S(=O)(=O)c5ccc(C)cc5)CC4)c23)cc1 do in these assays?
MrgX1 antag: inactive; RGS4 block: inactive; MrgX1 allo act: inactive; RGS4 act: -7.5*; MrgX1 ag: inactive

How did O=C(NNc1cccc(Cl)n1)Nc1ccc(F)cc1 do in these assays?
MrgX1 antag: inactive; RGS4 block: inactive; MrgX1 allo act: inactive; RGS4 act: inactive; MrgX1 ag: inactive

Results for CC(NC(=O)CN(C)CC(=O)Nc1ccc(Cl)c(C(F)(F)F)c1)c1ccccc1 (stereo not given) ?
MrgX1 antag: inactive; RGS4 block: inactive; MrgX1 allo act: inactive; RGS4 act: inactive; MrgX1 ag: inactive

How did COc1ccc(Nc2cc3n(c(=O)n2)CCc2cc(OC)c(OC)cc2-3)cc1 do in these assays?
MrgX1 antag: inactive; RGS4 block: inactive; MrgX1 allo act: inactive; RGS4 act: inactive; MrgX1 ag: inactive

What do the screens show for `COc1ccc(C(=O)CCc2ccccc2)cc1`?
MrgX1 antag: inactive; RGS4 block: inactive; MrgX1 allo act: inactive; RGS4 act: inactive; MrgX1 ag: inactive

Results for Cc1ccc(NC2CCCN(C(=O)C3CCCC3)C2)cc1C (stereo not given) ?
MrgX1 antag: inactive; RGS4 block: inactive; MrgX1 allo act: inactive; RGS4 act: inactive; MrgX1 ag: inactive

How did CC1CCCN(C(=O)Cc2cn(Cc3cccc(Cl)c3)c3ccccc23)C1 (stereo not given) do in these assays?
MrgX1 antag: inactive; RGS4 block: inactive; MrgX1 allo act: inactive; RGS4 act: -7.4*; MrgX1 ag: inactive

How did CCC1CCCCN1S(=O)(=O)c1ccc(C(=O)Nc2nnc(-c3ccccc3Cl)o2)cc1 (stereo not given) do in these assays?
MrgX1 antag: inactive; RGS4 block: inactive; MrgX1 allo act: inactive; RGS4 act: inactive; MrgX1 ag: 38*

What do the screens show for `C/C(=N\O)C(C)(C)Nc1ccc(Cl)cc1`?
MrgX1 antag: inactive; RGS4 block: inactive; MrgX1 allo act: inactive; RGS4 act: inactive; MrgX1 ag: 44*

Results for CCOc1ccc(N=C2C(=O)N(CN3CCOCC3)c3ccccc32)cc1 ?
MrgX1 antag: inactive; RGS4 block: inactive; MrgX1 allo act: inactive; RGS4 act: inactive; MrgX1 ag: 33*

How did CC1=C/C(=C\C=C(C#N)C#N)N(C)c2ccccc21 do in these assays?
MrgX1 antag: -5.7*; RGS4 block: inactive; MrgX1 allo act: inactive; RGS4 act: inactive; MrgX1 ag: inactive

Results for COc1cccc(N2CCc3c(C)nc4ccc(Cl)cc4c32)c1 ?
MrgX1 antag: inactive; RGS4 block: inactive; MrgX1 allo act: inactive; RGS4 act: -7.5*; MrgX1 ag: inactive

Results for CCOc1ccccc1CN1C(=O)NC2(CCCCCC2)C1=O ?
MrgX1 antag: inactive; RGS4 block: inactive; MrgX1 allo act: inactive; RGS4 act: inactive; MrgX1 ag: inactive

What do the screens show for `Cc1cccc(N(CC(O)CON=C2c3ccccc3-c3ccccc32)S(C)(=O)=O)c1` (stereo not given)?
MrgX1 antag: -4.9*; RGS4 block: inactive; MrgX1 allo act: inactive; RGS4 act: inactive; MrgX1 ag: inactive

What do the screens show for `CCOc1ccc(C(C(=O)NC2CCCCC2)N(CCOC)C(=O)c2snc(C(N)=O)c2N)cc1` (stereo not given)?
MrgX1 antag: inactive; RGS4 block: inactive; MrgX1 allo act: inactive; RGS4 act: inactive; MrgX1 ag: inactive
